From BindingDB's records for doi:10.1128/AAC.00443-09 (University of Medicine and Dentistry of New Jersey, 2009) come the findings set out here.

In test [1] the target is 1,3-beta-glucan synthase (Candida glabrata, UniProt E2GKZ4, D632E). The test can be described thus: Inhibition of Candida glabrata isolate 3169 1,3-beta-D-glucan synthase Fks1p D632E mutant/wild type Fks2p. The essentials:
(§1)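 Cells grown in YPD broth at 35°C with vigorous shaking to early stationary phase. Membrane protein extracted and glucan synthase partially purified by product entrapment. Filtration polymerization assay measured [3H]glucose incorporation into product, started by adding enzyme. Echinocandin serial dilutions spanned 0.01–10,000 ng/ml, with 1% DMSO controls for anidulafungin. IC50 from variable-slope sigmoidal fit.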

Test [2] deals with 1,3-beta-glucan synthase (Candida glabrata, UniProt F5BCZ9, W1375L). Briefly: Inhibition of Candida glabrata isolate 5416 1,3-beta-D-glucan synthase wild type Fks1p/Fks2p W1375L mutant. The essentials:
as §1

Test [3] addresses 1,3-beta-glucan synthase (Candida glabrata, UniProt F5BCZ9, F659V). Briefly: Inhibition of Candida glabrata isolate 234 1,3-beta-D-glucan synthase wild type Fks1p/Fks2p F659V mutant. In short, it runs like this: as §1
Test [4] concerns the target 1,3-beta-glucan synthase (Candida glabrata, UniProt F5BCZ9, D666G). The test can be described thus: Inhibition of Candida glabrata isolate 41400 1,3-beta-D-glucan synthase wild type Fks1p/Fks2p D666G mutant. In short, it runs like this: as §1
For test [5], the target named is 1,3-beta-glucan synthase (Candida glabrata, UniProt F5BCZ9, P667T). Briefly: Inhibition of Candida glabrata isolate 51916 1,3-beta-D-glucan synthase wild type Fks1p/Fks2p P667T mutant. In short, it runs like this: as §1
Test [6] addresses 1,3-beta-glucan synthase (Candida glabrata, UniProt E2GKZ4, S629P). Briefly: Inhibition of Candida glabrata isolate 5847 1,3-beta-D-glucan synthase Fks1p S629P mutant/wild type Fks2p. In short, it runs like this:
as §1

Test [7] deals with 1,3-beta-glucan synthase (Candida glabrata, UniProt F5BCZ9, S663P). Briefly: Inhibition of Candida glabrata isolate 3830 1,3-beta-D-glucan synthase wild type Fks1p/Fks2p S663P mutant. In short, it runs like this:
as §1

Test [8] deals with 1,3-beta-glucan synthase (Candida glabrata, UniProt F5BCZ9, D666E). The test can be described thus: Inhibition of Candida glabrata isolate 42031 1,3-beta-D-glucan synthase wild type Fks1p/Fks2p D666E mutant. In short, it runs like this: as §1
Test [9] concerns the target 1,3-beta-glucan synthase (Candida glabrata, UniProt F5BCZ9, F659S). The test can be described thus: Inhibition of Candida glabrata isolate 41026 1,3-beta-D-glucan synthase wild type Fks1p/Fks2p F659S mutant. In short, it runs like this:
as §1

1,3-beta-glucan synthase (Candida glabrata, UniProt E2GKZ4, D632E), sequence (E2GKZ4 entry or part of it D632E): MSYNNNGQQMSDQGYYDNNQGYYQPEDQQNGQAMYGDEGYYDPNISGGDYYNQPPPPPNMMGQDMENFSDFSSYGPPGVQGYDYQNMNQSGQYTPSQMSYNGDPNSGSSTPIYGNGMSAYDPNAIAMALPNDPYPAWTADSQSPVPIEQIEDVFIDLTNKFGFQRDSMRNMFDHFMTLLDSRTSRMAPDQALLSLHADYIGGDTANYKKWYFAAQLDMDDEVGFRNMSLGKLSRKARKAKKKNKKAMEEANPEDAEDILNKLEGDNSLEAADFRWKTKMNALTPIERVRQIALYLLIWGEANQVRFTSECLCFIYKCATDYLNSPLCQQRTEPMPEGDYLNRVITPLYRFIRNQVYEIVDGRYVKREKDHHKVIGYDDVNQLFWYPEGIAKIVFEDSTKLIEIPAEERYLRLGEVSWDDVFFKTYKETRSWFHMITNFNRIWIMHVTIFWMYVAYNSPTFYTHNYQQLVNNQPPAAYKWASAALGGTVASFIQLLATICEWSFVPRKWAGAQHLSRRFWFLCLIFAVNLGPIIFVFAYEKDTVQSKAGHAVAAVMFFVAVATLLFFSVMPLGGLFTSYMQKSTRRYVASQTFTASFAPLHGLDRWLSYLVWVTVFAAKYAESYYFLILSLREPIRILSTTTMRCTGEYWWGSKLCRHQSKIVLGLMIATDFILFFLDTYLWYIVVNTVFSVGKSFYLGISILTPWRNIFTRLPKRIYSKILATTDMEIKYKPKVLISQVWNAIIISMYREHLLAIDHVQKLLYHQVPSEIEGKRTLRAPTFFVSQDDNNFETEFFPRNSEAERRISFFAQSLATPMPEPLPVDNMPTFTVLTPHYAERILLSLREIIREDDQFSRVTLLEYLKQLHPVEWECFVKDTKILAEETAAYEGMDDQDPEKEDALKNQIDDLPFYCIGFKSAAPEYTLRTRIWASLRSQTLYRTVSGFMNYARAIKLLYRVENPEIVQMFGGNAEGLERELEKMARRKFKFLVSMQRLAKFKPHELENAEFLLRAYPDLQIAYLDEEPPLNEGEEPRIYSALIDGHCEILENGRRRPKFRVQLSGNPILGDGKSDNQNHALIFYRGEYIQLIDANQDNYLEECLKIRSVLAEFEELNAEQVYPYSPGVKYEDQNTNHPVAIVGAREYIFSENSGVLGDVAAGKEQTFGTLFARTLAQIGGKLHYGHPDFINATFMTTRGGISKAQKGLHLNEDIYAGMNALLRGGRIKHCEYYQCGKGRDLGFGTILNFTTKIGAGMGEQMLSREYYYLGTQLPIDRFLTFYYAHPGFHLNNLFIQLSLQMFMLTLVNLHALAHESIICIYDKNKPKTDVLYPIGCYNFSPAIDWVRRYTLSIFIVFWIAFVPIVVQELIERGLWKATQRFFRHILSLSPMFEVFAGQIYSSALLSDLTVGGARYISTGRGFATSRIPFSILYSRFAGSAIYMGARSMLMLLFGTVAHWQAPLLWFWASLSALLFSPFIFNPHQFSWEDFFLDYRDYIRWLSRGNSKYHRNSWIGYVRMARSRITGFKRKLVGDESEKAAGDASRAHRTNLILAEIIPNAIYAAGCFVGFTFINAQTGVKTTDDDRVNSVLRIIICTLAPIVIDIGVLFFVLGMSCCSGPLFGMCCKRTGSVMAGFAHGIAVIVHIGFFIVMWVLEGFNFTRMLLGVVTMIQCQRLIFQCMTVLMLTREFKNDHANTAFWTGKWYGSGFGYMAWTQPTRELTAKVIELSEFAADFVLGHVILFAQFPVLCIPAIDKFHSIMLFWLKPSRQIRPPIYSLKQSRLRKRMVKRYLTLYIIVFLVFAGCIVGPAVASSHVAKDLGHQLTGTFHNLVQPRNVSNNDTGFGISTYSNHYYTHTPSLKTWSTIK
1,3-beta-glucan synthase (Candida glabrata, UniProt F5BCZ9, D666E), sequence (F5BCZ9 entry or part of it D666E): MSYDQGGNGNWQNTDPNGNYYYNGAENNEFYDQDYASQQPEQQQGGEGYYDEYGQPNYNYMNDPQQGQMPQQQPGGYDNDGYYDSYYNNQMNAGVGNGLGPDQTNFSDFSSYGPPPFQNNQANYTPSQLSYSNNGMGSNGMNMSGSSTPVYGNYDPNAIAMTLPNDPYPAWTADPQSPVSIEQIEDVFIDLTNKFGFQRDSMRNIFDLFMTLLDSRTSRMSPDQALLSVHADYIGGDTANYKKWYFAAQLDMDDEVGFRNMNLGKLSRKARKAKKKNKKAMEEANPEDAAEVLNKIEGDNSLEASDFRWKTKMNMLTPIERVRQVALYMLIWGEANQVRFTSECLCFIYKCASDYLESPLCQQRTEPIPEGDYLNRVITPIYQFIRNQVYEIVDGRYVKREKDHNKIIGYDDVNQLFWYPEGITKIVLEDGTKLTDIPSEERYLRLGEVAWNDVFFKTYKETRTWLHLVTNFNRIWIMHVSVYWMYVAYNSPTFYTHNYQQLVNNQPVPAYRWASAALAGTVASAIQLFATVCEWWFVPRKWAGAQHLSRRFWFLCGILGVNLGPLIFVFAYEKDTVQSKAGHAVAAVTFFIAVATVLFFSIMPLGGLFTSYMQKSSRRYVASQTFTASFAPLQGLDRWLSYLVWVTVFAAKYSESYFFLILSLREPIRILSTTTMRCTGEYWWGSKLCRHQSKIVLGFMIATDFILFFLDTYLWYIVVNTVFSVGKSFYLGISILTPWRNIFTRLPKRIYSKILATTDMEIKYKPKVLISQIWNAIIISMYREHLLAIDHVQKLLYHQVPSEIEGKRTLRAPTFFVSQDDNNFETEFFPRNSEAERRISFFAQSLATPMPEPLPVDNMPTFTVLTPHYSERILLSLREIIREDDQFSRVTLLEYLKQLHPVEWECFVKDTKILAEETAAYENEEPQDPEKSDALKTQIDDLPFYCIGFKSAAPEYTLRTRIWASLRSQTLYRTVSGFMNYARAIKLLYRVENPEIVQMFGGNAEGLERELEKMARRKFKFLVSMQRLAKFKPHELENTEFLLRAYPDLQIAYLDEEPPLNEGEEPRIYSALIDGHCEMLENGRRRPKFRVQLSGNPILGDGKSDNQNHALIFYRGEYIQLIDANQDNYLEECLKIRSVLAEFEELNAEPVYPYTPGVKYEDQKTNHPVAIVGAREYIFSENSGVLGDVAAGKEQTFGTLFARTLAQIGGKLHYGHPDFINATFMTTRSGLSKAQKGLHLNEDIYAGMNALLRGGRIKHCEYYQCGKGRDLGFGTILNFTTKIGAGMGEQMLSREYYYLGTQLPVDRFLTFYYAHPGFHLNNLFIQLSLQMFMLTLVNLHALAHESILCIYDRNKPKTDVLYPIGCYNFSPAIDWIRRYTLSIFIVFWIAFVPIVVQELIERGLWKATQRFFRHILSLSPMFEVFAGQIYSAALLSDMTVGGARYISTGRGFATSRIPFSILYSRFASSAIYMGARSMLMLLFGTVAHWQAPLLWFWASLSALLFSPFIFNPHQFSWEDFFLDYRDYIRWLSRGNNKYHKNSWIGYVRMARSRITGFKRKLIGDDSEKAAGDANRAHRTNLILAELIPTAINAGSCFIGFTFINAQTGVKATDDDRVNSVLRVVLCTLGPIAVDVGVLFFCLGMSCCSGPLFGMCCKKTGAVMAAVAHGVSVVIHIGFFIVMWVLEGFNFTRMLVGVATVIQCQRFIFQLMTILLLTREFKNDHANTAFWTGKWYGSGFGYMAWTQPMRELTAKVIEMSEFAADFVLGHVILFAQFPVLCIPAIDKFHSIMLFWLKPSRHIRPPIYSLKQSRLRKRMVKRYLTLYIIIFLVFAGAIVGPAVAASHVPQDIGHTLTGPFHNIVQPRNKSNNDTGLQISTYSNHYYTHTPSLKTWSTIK

For the molecule `CCC(C)CC(C)CCCCCCCCC(=O)N[C@H]1C[C@@H](O)[C@@H](NCCN)NC(=O)[C@@H]2[C@@H](O)CCN2C(=O)[C@H]([C@H](O)CCN)NC(=O)[C@H]([C@H](O)[C@@H](O)c2ccc(O)cc2)NC(=O)[C@@H]2C[C@@H](O)CN2C(=O)[C@H]([C@@H](C)O)NC1=O` (some centres undefined) [CHEBI:474180], the IC50 on 1,3-beta-glucan synthase [1] came to 845 nM; on 1,3-beta-glucan synthase [2] it was 608 nM; on 1,3-beta-glucan synthase [3], 115 nM; against 1,3-beta-glucan synthase [4] it was 507 nM; on 1,3-beta-glucan synthase [5], 166 nM; against 1,3-beta-glucan synthase [6], 4990 nM. In addition, the IC50 is 5120 nM against 1,3-beta-glucan synthase [7], 258 nM on 1,3-beta-glucan synthase [8] and 1060 nM at 1,3-beta-glucan synthase [9].

What is called IC50 is the point on the concentration scale where inhibition reaches its midpoint. A high value points to weaker potency.
